# Assay results as given in ChEMBL document CHEMBL5252635, “The Mycobacterium tuberculosis mycothiol S-transferase is divalent metal-dependent for mycothiol binding and transfer” (2023).
# Tests used:
# [1] = tested on: Mycobacterium tuberculosis; assay: Antibacterial activity against Mycobacterium tuberculosis rv0443 knockout strain incubated for 10 days by resazurin dye based microtiter plate assay; assay type: functional; settings: rv0443, 240 h, time 10 day
# Outline: (§1)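 MIC in 7H9-ADC-Tween 80 medium. Strains (CDC1551 WT, rv0443 KO) grown to mid-log (OD600 ~0.8), diluted to OD600 0.01, exposed to serial antibiotic dilutions for 10 days at 37 °C; MIC read by resazurin blue test.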
# [2] = tested on: Mycobacterium tuberculosis; assay: Antibacterial activity against wild type Mycobacterium tuberculosis CDC1551 incubated for 10 days by resazurin dye based microtiter plate assay; assay type: functional; settings: CDC1551, 240 h, time 10 day; outline: as §1
smiles,measurement,setting,value
CO[C@H]1/C=C/O[C@@]2(C)Oc3c(C)c(O)c4c(O)c(c(/C=N/N5CCN(C)CC5)c(O)c4c3C2=O)NC(=O)/C(C)=C\C=C\[C@H](C)[C@H](O)[C@@H](C)[C@@H](O)[C@@H](C)[C@H](OC(C)=O)[C@@H]1C [RIFAMPIN],MIC,[1],2.5 ng/mL
same,MIC,[2],2.5 ng/mL
